Laboratory results from paper PMC6263940 (Nature chemical biology, 2018).

Experiments:
ABHD12 [1] = target: T1, ABHD12 (Mus musculus, UniProt Q99LR1); assay: Competitive gel-based ABPP with JJH350 probe in mouse brain membrane proteome; assay type: biochemical; settings: for activity against ABHD12 (in words): gel-based competitive ABPP, mouse brain membrane proteome
T1 sequence (Q99LR1 1-398): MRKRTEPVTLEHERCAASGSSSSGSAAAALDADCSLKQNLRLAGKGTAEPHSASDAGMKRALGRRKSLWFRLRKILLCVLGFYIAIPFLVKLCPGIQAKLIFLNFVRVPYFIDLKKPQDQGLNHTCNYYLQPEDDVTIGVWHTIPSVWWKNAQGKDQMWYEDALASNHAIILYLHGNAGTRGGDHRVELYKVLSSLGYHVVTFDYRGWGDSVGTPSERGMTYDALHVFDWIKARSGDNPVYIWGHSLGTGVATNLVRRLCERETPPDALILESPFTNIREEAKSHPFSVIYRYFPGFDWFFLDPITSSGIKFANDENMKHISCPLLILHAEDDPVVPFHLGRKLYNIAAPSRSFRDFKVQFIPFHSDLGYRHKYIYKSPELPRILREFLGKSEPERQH

ABHD12 [2] = target: T1, ABHD12; assay: Covalent labelling of mouse brain ABHD12 visualized by CuAAC with Rh-N3; assay type: biochemical; settings: 45 min, 37 °C
ABHD12 [3] = target: T1, ABHD12; assay: Lyso-PS hydrolysis assay with membrane lysates of ABHD12-transfected cells; assay type: biochemical
In short: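 Membrane lysate of ABHD12-transfected cells in DPBS incubated with 17:1 lyso-PS (100 μM final) for 20 min at 37 °C. Quenched in 2:1 CHCl₃/MeOH with 15:0 FFA internal standard. Activity is the LC-MS 17:1 FFA/15:0 FFA peak-area ratio minus mock-transfected membrane activity. IC50 fitted as log(inhibitor) vs normalized response.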

ABHD12 [4] = target: T2, ABHD12 (Homo sapiens, UniProt Q8N2K0); assay: ABPP-SILAC; assay type: cell-based; settings: 1 μM, 4 h, THP-1 cells
T2 sequence (Q8N2K0 1-398): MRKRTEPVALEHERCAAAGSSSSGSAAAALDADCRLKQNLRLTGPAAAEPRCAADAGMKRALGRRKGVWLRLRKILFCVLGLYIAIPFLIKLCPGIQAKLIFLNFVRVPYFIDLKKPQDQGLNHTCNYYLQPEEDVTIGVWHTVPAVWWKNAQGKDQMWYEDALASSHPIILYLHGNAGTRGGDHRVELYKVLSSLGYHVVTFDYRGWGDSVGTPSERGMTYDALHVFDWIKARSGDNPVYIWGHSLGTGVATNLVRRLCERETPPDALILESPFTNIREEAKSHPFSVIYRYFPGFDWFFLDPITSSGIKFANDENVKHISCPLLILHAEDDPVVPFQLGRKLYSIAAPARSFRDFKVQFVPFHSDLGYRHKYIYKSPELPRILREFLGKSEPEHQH
In short: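 Heavy- or light-labelled THP-1 cells (30 million) differentiated with PMA (150 ng/mL final) for 24 h, washed, then kept a further 24 h in fresh SILAC medium. Light cells treated with test compound and heavy cells with DMSO, 4 h at 37 °C. Sonicated whole-cell proteomes (2 mg/mL) labelled separately with FP-biotin 1 μM, 30 min, room temperature, then combined for quantitative MS.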

LCMV clone 13 = settings: mouse, in vivo, ip, 30 mg/kg
[5] = Measurement of drug concentration in brain and blood of mice; assay type: in vivo, mouse; settings: 4 h, at 60 mg/kg (i.p.) approximated exposures observed with DO264
In short: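 Tissues harvested 4 h after dosing. Brain homogenised in 4 volumes of water per weight; cardiac-puncture blood quenched 1:4 in acetonitrile. Samples diluted 1000–2000-fold in 50% ACN and spiked into blank C57BL/6J brain homogenate or blood, alongside serially diluted calibration standards. After vortexing and centrifugation (4 °C, 15 min), supernatant diluted 5-fold in water and quantified by LC/MS/MS.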

THP-1 cells = assay: Targeted LC-MS of; assay type: cell-based, human; settings: DO264 0.001-1 μM, (S)-DO271 1 μM, 4 h
In short: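 THP-1 cells (6 million in 10 mL) incubated with test compound or DMSO for 4 h at 37 °C, 5% CO₂. Cells washed twice with ice-cold DPBS and stored at −80 °C, then analysed by targeted LC-MS metabolomics for lyso-PS and PS species.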

ABHD12 [6] = target: T1, ABHD12; assay: Ex vivo gel-based competitive ABPP; assay type: in vivo; settings: mice, 60 mg/kg, 4 h
ABHD12 [7] = target: T2, ABHD12; assay: In situ treatment of THP-1 cells, competitive gel-based ABPP with JJH350 probe; assay type: cell-based; settings: 1 μM, 4 h in situ
In short: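 Whole THP-1 cells exposed to test compound or DMSO for 4 h at 37 °C, 5% CO₂, then washed twice with ice-cold DPBS. Proteome (1 mg/mL) labelled with JJH350 (2 μM final, 45 min, 37 °C), clicked by CuAAC and resolved on gel. ABHD12 band intensity is expressed relative to the control-treated sample, set to 100%.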

[8] = tested on: serine hydrolases in THP-1 cells; assay: ABPP-SILAC; assay type: cell-based, human; settings: 1 μM, 4 h, THP-1 cells
mice = assay: Two-week daily dosing, overt signs of toxicity; assay type: in vivo, mouse; settings: adult mice, 30 mg/kg daily, p.o., two weeks
ABHD12 [9] = target: T1, ABHD12; assay: Competitive ABPP with FP-Rh probe, lysates of ABHD12-transfected cells; assay type: biochemical; settings: hit compound tested at 10 μM
In short: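 Mouse ABHD12 expressed in HEK293F cells by PEI transfection (48 h, 37 °C, 5% CO₂). Membranes prepared by hypotonic lysis, sonication, 100,000 × g pelleting and a high-salt wash, then resuspended in DPBS. Lysate (1 mg/mL) pre-exposed to hit compound, then labelled with FP-Rh (1 μM final, 45 min, 37 °C). Gel band intensity is read relative to control (100%).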

SMILES: CN(C(=S)Nc1cccnc1)C1CCN(c2nccc(Oc3ccc(OC(F)(F)F)cc3Cl)c2Cl)CC1 [DO276, N-3-pyridyl-N’-methyl-N’-(1-[3-chloro-4-{2-chloro-4-(trifluoromethoxy)phenoxy}pyridine-2-yl]piperidin-4-yl)thiourea]
- IC50 (ABHD12 [1]): 1100 nM

SMILES: C#Cc1ccc(Oc2ccnc(N3CCC(NC(=S)Nc4cccnc4)CC3)c2Cl)c(Cl)c1 [DO274, N-3-pyridyl-N’-(1-[3-chloro-4-{2-chloro-4-(ethynyl)phenoxy}pyridine-2-yl]piperidin-4-yl)thiourea]
- covalent modification of ABHD12 (ABHD12 [2]): did not show evidence of covalent modification
- ABHD12 inhibitory activity (in words) (ABHD12 [3]): potent ABHD12 inhibitory activity

SMILES: FC(F)(F)Oc1ccc(Oc2ccnc(N3CCC[C@H](NC(=S)Nc4cccnc4)C3)c2Cl)c(Cl)c1 [(S)-DO271, (S)-N-3-pyridyl-N’-(1-[3-chloro-4-{2-chloro-4-(trifluoromethoxy)phenoxy}pyridine-2-yl]piperidin-3-yl)thiourea]
- effect on ABHD12 activity (in words) (ABHD12 [4]): did not affect
- fraction of treated ABHD12(−/−) mice that died prior to sacrifice at day 10 (LCMV clone 13): 30-40%
- exposure compared with DO264 (in words) [5]: lower exposure
- lyso-PS content of THP-1 cells (THP-1 cells): did not alter
- brain ABHD12 activity, ex vivo analysis with JJH350 probe (ABHD12 [6]): did not block
- ABHD12 activity in THP-1 cells by competitive gel-based ABPP (in words) (ABHD12 [7]): unaffected
- effect on activity of other serine hydrolases [8]: did not affect
- activity against ABHD12 (in words) (ABHD12 [1]): inactive
- overt signs of toxicity, such as weight loss or behavioral distress (mice): neither compound produced overt signs of toxicity

SMILES: FC(F)(F)c1cnc(N2CCC(NC(=S)Nc3cccnc3)CC2)c(Cl)c1 [DO130, N-3-pyridyl-N’-[1-{3-chloro-5-(trifluoromethyl)pyridin-2-yl}piperidin-4-yl]thiourea]
- IC50 (ABHD12 [3]): 1300 nM
- activity in LC/MS-based lyso-PS hydrolysis secondary assay (ABHD12 [3]; hit compound tested at 10 μM): showed activity
- activity in competitive ABPP secondary assay (FP-Rh probe) (ABHD12 [9]): showed activity

SMILES: O=C(Nc1cccnc1)NC1CCN(c2nccc(Oc3ccc(OC(F)(F)F)cc3Cl)c2Cl)CC1 [DO277, N-3-pyridyl-N’-(1-[3-chloro-4-{2-chloro-4-(trifluoromethoxy)phenoxy}pyridine-2-yl]piperidin-4-yl)urea]
- IC50 (ABHD12 [1]): 170 nM

SMILES: Cc1cnc(N2CCN(NC(=S)Nc3cccnc3)CC2)c(Cl)c1 [DO127, N-3-pyridyl-N’-[1-{3-chloro-5-(methyl)pyridin-2-yl}piperazine-4-yl]thiourea]
- activity against ABHD12 (in words) (ABHD12 [1]): no activity
